Rin1 Abl inh: blocks binding of human Rin1 to Abl | TR-FRET Rin1/Abl binding, biochemical | inhibition, % at 7.35 µM | 0.4% of 360,000 active | AID 588664; in the data active means inhibition above about 5%, passing the limit was not always enough
SUMO HTRF inh: SUMOylation inhibition; P63279; inhibition, % at 35 µM; 0.36% of 290,000 active; HTRF SUMOylation assay, SAE1/SAE2 + UBC9, in vitro; AID 2006; in the data active means inhibition above about 50%, passing the limit was not always enough
ALR H2O2 inh: inhibitors of human sulfhydryl oxidase ALR; P55789; purified ALR, DTT oxidation, H2O2 HRP-luminol luminescence; inhibition, % (no concentration beside the values); 3.8% of 290,000 active; AID 485317;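 active means mean replicate inhibition above about 79%, with every replicate also reaching it, limit read from the data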
UBC13 inh: blocks human UBC13 polyubiquitin chain formation; inhibition, % at 20 µM; TR-FRET; 0.47% of 330,000 active; P61088; in the data active means inhibition above about 45%, passing the limit was not always enough
RBBP9 inhibitor: human RBBP9 hydrolase inhibition. 0.2% of 220,000 active. O75884. inhibition, % at 7.94 µM. recombinant RBBP9, FP-Rh probe fluorescence polarization;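 active means inhibition above the campaign mean of all tested compounds plus 3 SD, cut at about 14% in these data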
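Test system – recombinant human RBBP9 · Input – RBBP9 2.5 µM in dispensing solution, pre-mixing · Medium – Tris buffer pH 8.0, NaCl, Pluronic · Schedule – preincubation 30 min plus labeling 45 min at 25 °C · Measured by – fluorescence polarization · Measure – % inhibition · Controls – DMSO and no-protein wells · Replicates – one well per compound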
PREPL inh: inhibitors of human prolyl oligopeptidase-like enzyme PREPL; Q4J6C6; recombinant PREPL, fluorescence polarization activity-based probe; inhibition, % at 5.96 µM; 0.68% of 320,000 active; AID 2751; in the data active means inhibition above about 43%
Each line names hits and unclear results; the compound was inactive in the other large screens. In the library only some 4.3% were active in any assay of this set; here they are far more common.

CCCCn1c(SCC(=O)Nc2cccc(OC)c2)nc2ccc(N3CCOCC3)cc2c1=O	ALR H2O2 inh 99
Cc1cc(C)nc(NCCCc2ccccc2)n1	none
O=C(Nc1ncc([N+](=O)[O-])s1)c1cccc([N+](=O)[O-])c1	ALR H2O2 inh 98
Cc1ccc(C(=O)c2ccccc2C(=O)OCC(=O)N2C(C)CCCC2C)cc1 (stereo unspecified)	none (no result: SUMO HTRF inh, RBBP9 inhibitor)
CCOC(=O)N1CCC(Nc2cccc(SC)c2)CC1	ALR H2O2 inh 97
O=C(NNc1c2ccccc2nc2ccccc12)c1ccccc1Cl	none (no result: RBBP9 inhibitor)
O=C(CSc1nnc(-c2ccc(O)cc2)n1Cc1ccco1)c1cccs1	ALR H2O2 inh 99
COc1cccc(-c2nc(-c3ccccc3)c(-c3ccccc3)[nH]2)c1OCC(=O)O	none (no result: RBBP9 inhibitor, PREPL inh)
C/C(=N\O)c1ccc2c3ccccc3n(C)c2c1	none
CC(=O)Nc1ccc(NCc2cccs2)cc1	ALR H2O2 inh 95 (no result: RBBP9 inhibitor)
O=C(Nc1ccc(Oc2ccc(Cl)cc2)c(Cl)c1)c1cc(I)cc(I)c1O	SUMO HTRF inh 59 (no result: RBBP9 inhibitor)
Cc1ccc(NC2CCCN(C(=O)CCc3scnc3C)C2)cc1C (stereo unspecified)	ALR H2O2 inh 99 (no result: RBBP9 inhibitor)
C=CCn1c(N)c(C(=O)Nc2ccc(C)cc2)sc1=S	none
COc1ccc2c(c1)OC[C@H]1[C@H]2N2C(=O)[C@H](C)NC(=O)[C@@]2(C)[C@H]1c1ccccc1	none (no result: SUMO HTRF inh, RBBP9 inhibitor)
Cc1ccc(NNC(=O)c2ccno2)cc1C	ALR H2O2 inh 98.4
O=C(CCN1C(=O)c2ccccc2S1(=O)=O)NCc1ccccc1	none (no result: SUMO HTRF inh, RBBP9 inhibitor)
COc1ccccc1N1C(=O)CC(Sc2nccc(C)n2)C1=O (stereo unspecified)	none
COc1cc2nc(N(C)C)nc(N)c2cc1OC	none (no result: ALR H2O2 inh)
Cc1ccc(N=Nc2c(N)nn(-c3ccccc3)c2N)cc1	PREPL inh 62 (no result: ALR H2O2 inh)
COc1cc(/C=C2\C(=N)N3N=C(N4CCOCC4)SC3=NC2=O)ccc1OC(=O)c1ccccc1	none (no result: RBBP9 inhibitor)
N#C/C(=C\c1ccc(N2CCOCC2)o1)C(=O)NC1CCCCC1	ALR H2O2 inh 79.2
C/C(=N\Nc1ccccn1)c1ccc(OC(F)F)cc1	ALR H2O2 inh 89
O=C1CC(=O)N(c2ccccc2)N1c1ccccc1	ALR H2O2 inh 97.2
CCN(CCNC(=O)C1CCN(S(=O)(=O)CC)CC1)c1ccccc1	ALR H2O2 inh 99
O=C(Cn1cnc2ccccc2c1=O)N1CCN(S(=O)(=O)c2ccc(F)cc2)CC1	none (no result: SUMO HTRF inh, RBBP9 inhibitor)
O=C(NNc1c2ccccc2nc2ccccc12)C12CC3CC(CC(C3)C1)C2	none (no result: ALR H2O2 inh)
Cc1ccccc1NC(=O)NC1(C(=O)NCC2CCCO2)CCCCC1 (stereo unspecified)	none (no result: RBBP9 inhibitor)
COc1ccc(CNC(=S)N/N=C/c2ccc(O)c(OC)c2)cc1	ALR H2O2 inh 87
CCOc1ccc(CNC(=O)CN2C(=O)CSc3ccc(S(=O)(=O)N4CCOCC4)cc32)cc1	none (no result: SUMO HTRF inh, ALR H2O2 inh, UBC13 inh, RBBP9 inhibitor, PREPL inh)
O=C(Nc1ccn(CCCNCCN2CCOCC2)c(=O)n1)OCc1ccccc1	none (no result: SUMO HTRF inh, ALR H2O2 inh, UBC13 inh, RBBP9 inhibitor, PREPL inh)
CCCc1c(C(=O)Nc2ccc(OC)cc2)cnn1-c1ccccc1	none
COCC(=O)N1CCC2CC1c1c(-c3ccc(C(F)(F)F)cc3)cccc12 (stereo unspecified)	none (no result: SUMO HTRF inh, ALR H2O2 inh, UBC13 inh, RBBP9 inhibitor, PREPL inh)
COc1ccc(OC)c(S(=O)(=O)Nc2ccc(O)c(Sc3ncn[nH]3)c2)c1	ALR H2O2 inh 99
COc1ccc(-c2cn(-c3ccccc3)nc2CO)cc1	ALR H2O2 inh 97 (no result: RBBP9 inhibitor)
Cc1ccc(NC(=O)CSCc2ccc(F)cc2)cc1	ALR H2O2 inh 93
COc1cc(C(=O)N(C(C)C)C2CCCCC2)cc(OC)c1OC	none (no result: SUMO HTRF inh, ALR H2O2 inh, UBC13 inh, RBBP9 inhibitor, PREPL inh)
Cc1cc(=O)[nH]c(SCC(=O)c2ccc(C(C)C)cc2)n1	ALR H2O2 inh 98
CCOc1ccc(NCc2cccn2-c2nnc(N3CCC(C(=O)NCCCN4CCCCC4C)CC3)s2)cc1 (stereo unspecified)	ALR H2O2 inh 99 (no result: RBBP9 inhibitor)
COc1cccc(-c2c(C(=O)N/N=C(\C)c3cccs3)nnn2-c2nonc2N)c1	none (no result: RBBP9 inhibitor)
CCSc1cnn(-c2ccccc2)c(=O)c1SCC	none
O=C(OC[C@H]1O[C@@H](OC(=O)c2cc(O)c(O)c(OC(=O)c3cc(O)c(O)c(O)c3)c2)[C@H](OC(=O)c2cc(O)c(O)c(OC(=O)c3cc(O)c(O)c(O)c3)c2)[C@@H](OC(=O)c2cc(O)c(O)c(OC(=O)c3cc(O)c(O)c(O)c3)c2)[C@@H]1OC(=O)c1cc(O)c(O)c(OC(=O)c2cc(O)c(O)c(O)c2)c1)c1cc(O)c(O)c(OC(=O)c2cc(O)c(O)c(O)c2)c1	PREPL inh 104 (no result: Rin1 Abl inh, SUMO HTRF inh, ALR H2O2 inh, UBC13 inh, RBBP9 inhibitor)
COc1cccc(-c2csc3ncnc(Sc4nnnn4C)c23)c1	none (no result: SUMO HTRF inh, RBBP9 inhibitor)
COc1ccc(N2CCN(CCNC(=O)Nc3ccc([N+](=O)[O-])cc3OC)CC2)cc1	ALR H2O2 inh 89 (no result: RBBP9 inhibitor, PREPL inh)

Screens (PubChem BioAssay)
